Measured values published in ChEMBL document CHEMBL1148705, “Sponge-derived fijianolide polyketide class: further evaluation of their structural and cytotoxicity properties” (J Med Chem, 2007).
Activity calls are given as the source filed them. The calls are words filed in the database; no cut-off is given here.

Key:
[1] = system: MC-38; test: Cytotoxicity against mouse C38 cells at 40 ug/disk by disk diffusion method; assay type: functional
Method in brief: (§1)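 Soft agar colony formation assay with compound applied by disk diffusion; cell lines: murine L1210 leukemia and C38 colon, human HCT-116 colon, H-125 lung, CEM leukemia, normal hematopoietic CFU-GM. Differential cytotoxicity given as zone-unit differential between a solid tumor line and leukemia (ΔSL) or normal cells (ΔSN).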

[2] = system: L1210; test: Cytotoxicity against mouse L1210 cells at 40 ug/disk by disk diffusion method; assay type: functional; method in brief: as §1
[3] = Cytotoxicity against human H116 cells at 40 ug/disk by disk diffusion method; assay type: functional; method in brief: as §1
[4] = system: HCT-116; test: Cytotoxicity against human HCT116 cells after 72 hrs by trypan blue viable cell count; details: HCT-116, 72 h
[5] = system: HCT-116; test: Formation of circular mitotic spindles in human HCT116 up to 50 uM; assay type: functional, cell-based
Method in brief: (§2)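 Cell-based screen for disruption of interphase and mitotic microtubules, tested at concentrations up to 50 µM; scored for microtubule density, bundling, circular mitotic spindles, micronucleation and other nuclear changes.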

[6] = Cytotoxicity against human H125 cells at 40 ug/disk by disk diffusion method; assay type: functional; method in brief: as §1
[7] = system: HCT-116; test: Effect on micronucleation in human HCT116 up to 50 uM; assay type: functional, cell-based; method in brief: as §2
[8] = system: HCT-116; test: Increase in microtubule density in human HCT116 up to 50 uM; assay type: functional, cell-based; method in brief: as §2
[9] = system: MDA-MB-435; test: Cytotoxicity against human MDA-MB-435 cells after 48 hrs by SRB assay; details: MDA-MB-435, 48 h
[10] = Cytotoxicity against human H125 cells at 60 ug/disk by disk diffusion method; assay type: functional
Method in brief: (§3)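 Disk diffusion soft agar colony formation assay using solid tumor lines (murine colon C38, human colon HCT-116, human lung H125), leukemia lines (murine L1210, human CEM) and normal CFU-GM cells. Results are inhibition zones in zone units. Differential cytotoxicity is the zone difference between solid tumor and leukemia cells (ΔSL) or normal cells (ΔSN).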

[11] = Cytotoxicity against human H116 cells at 60 ug/disk by disk diffusion method; assay type: functional; method in brief: as §3
[12] = system: L1210; test: Cytotoxicity against mouse L1210 cells at 60 ug/disk by disk diffusion method; assay type: functional; method in brief: as §3
[13] = system: MC-38; test: Cytotoxicity against mouse C38 cells at 60 ug/disk by disk diffusion method; assay type: functional; method in brief: as §3
[14] = system: MC-38; test: Cytotoxicity against mouse C38 cells at 30 ug/disk by disk diffusion method; assay type: functional; method in brief: as §1
[15] = Cytotoxicity against human H125 cells at 30 ug/disk by disk diffusion method; assay type: functional; method in brief: as §1
[16] = Cytotoxicity against human H116 cells at 30 ug/disk by disk diffusion method; assay type: functional; method in brief: as §1
[17] = system: L1210; test: Cytotoxicity against mouse L1210 cells at 30 ug/disk by disk diffusion method; assay type: functional; method in brief: as §1
[18] = system: HCT-116; test: Abnormal circular mitotic spindles formation in human HCT116 cells at 2 to 20 uM; assay type: functional, cell-based
[19] = system: HCT-116; test: Increase in microtubule density in human HCT116 cells at 20 uM; assay type: functional, cell-based
[20] = Cytotoxicity against human CFU-GM cells at 9 ug/disk by disk diffusion method; assay type: cell-based; method in brief: as §3
[21] = Drug level in HCT116 bearing SCID mice plasma at 25 mg/kg, iv after 24 hrs; assay type: ADME, organism-based; set-up: dose 25 mg/kg, route intravenous; details: mouse
Method in brief: (§4)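 SCID mice bearing subcutaneous HCT-116 tumors (~100 mg) got a single iv dose of 0.5 mg/mouse (25 mg/kg) in 0.25 mL. Vehicle: 10 mg/mL DMSO stock mixed 1:1 with cremophor/propylene glycol (60:40), then diluted 20-fold in saline. Plasma was taken from individual mice at 1, 15, 30 min and 1, 2, 6, 24 h. Drug was extracted by solid-phase extraction and measured by C18 HPLC with UV detection at 218 nm.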

[22] = system: HCT-116; test: Cytotoxicity against human HCT116 cells assessed as cell kill at 1.2 ng/mL after 168 hrs; assay type: functional
Method in brief: (§5)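 Clonogenic assay. HCT-116 cells were seeded at 200 to 20 000 per 60 mm dish in RPMI + 10% FBS, then given drug at 1 mg/mL and 10-fold dilutions. Exposure was 2 h or 24 h followed by drug-free medium, or continuous. Dishes were incubated 7 days and stained with methylene blue; colonies of ≥50 cells were counted and normalized to untreated control. Experiments were repeated to span 100–0.1% survival.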

[23] = system: HCT-116; test: Antitumor activity against HCT116 bearing SCID mice at 25 mg/kg bolus iv after 11 days relative to control; assay type: functional, Homo sapiens
Method in brief: (§6)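 SCID mice were implanted subcutaneously with 10^6 HCT-116 cells and pooled, 5 per group. Dosing started 3 days after inoculation: daily iv tail-vein bolus for 5 days, 0.25 mL of 1 or 2 mg/mL (about 12.5 or 25 mg/kg/day) in DMSO/cremophor/propylene glycol/saline vehicle. Tumor weight and body weight were followed to day 30, and %T/C was calculated versus untreated controls.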

[24] = system: MC-38; test: Cytotoxicity against mouse C38 cells at 36 ug/disk by disk diffusion method; assay type: functional; method in brief: as §3
[25] = Drug level in HCT116 bearing SCID mice plasma at 25 mg/kg, iv after 2 hrs; assay type: ADME, organism-based; set-up: dose 25 mg/kg, route intravenous; details: mouse; method in brief: as §4
[26] = system: HCT-116; test: Formation of thick bundles of microtubule stabilization in human HCT116 cells at 20 uM; assay type: functional, cell-based
[27] = system: HCT-116; test: Survival of human HCT116 cells at 5 ng/mL after 168 hrs; assay type: functional; details: HCT-116, 168 h, read-out: Survival; method in brief: as §5
[28] = system: HCT-116; test: Formation of thick bundles of microtubule stabilization in human HCT116 cells at 2 to 20 uM; assay type: functional, cell-based
[29] = Drug level in HCT116 bearing SCID mice plasma at 25 mg/kg, iv after 1 min; assay type: ADME, organism-based; set-up: dose 25 mg/kg, route intravenous; details: mouse; method in brief: as §4
[30] = system: L1210; test: Cytotoxicity against mouse L1210 cells at 9 ug/disk by disk diffusion method; assay type: functional; method in brief: as §3
[31] = system: CCRF-CEM; test: Cytotoxicity against human CEM cells at 36 ug/disk by disk diffusion method; assay type: functional; method in brief: as §3
[32] = Cytotoxicity against human H125 cells at 9 ug/disk by disk diffusion method; assay type: functional; method in brief: as §3
[33] = system: HCT-116; test: Antitumor activity against HCT116 bearig SCID mouse assessed as tumor weight at 25 mg/kg, iv after 24 hrs; assay type: functional, Homo sapiens
[34] = system: HCT-116; test: Antitumor activity against HCT116 bearing SCID mice at 12.5 mg/kg bolus iv after 9 days relative to control; assay type: functional, Homo sapiens; method in brief: as §6
[35] = Cytotoxicity against human H116 cells at 9 ug/disk by disk diffusion method; assay type: functional; method in brief: as §3
[36] = system: HCT-116; test: Cytotoxicity against human HCT116 cells assessed as cell kill at 10 ng/mL after 24 hrs; assay type: functional; method in brief: as §5
[37] = system: HCT-116; test: Antitumor activity against HCT116 bearig SCID mouse assessed as tumor weight at 25 mg/kg, iv after 30 mins; assay type: functional, Homo sapiens
[38] = Cytotoxicity against human CFU-GM cells at 40 ug/disk by disk diffusion method; assay type: cell-based; method in brief: as §1
[39] = system: CCRF-CEM; test: Cytotoxicity against human CEM cells at 40 ug/disk by disk diffusion method; assay type: functional; method in brief: as §1
[40] = Cytotoxicity against human CFU-GM cells at 30 ug/disk by disk diffusion method; assay type: cell-based; method in brief: as §1
[41] = system: MC-38; test: Cytotoxicity against mouse C38 cells at 100 ug/disk by disk diffusion method; assay type: functional; method in brief: as §1
[42] = Cytotoxicity against human H125 cells at 100 ug/disk by disk diffusion method; assay type: functional; method in brief: as §1
[43] = Cytotoxicity against human H116 cells at 100 ug/disk by disk diffusion method; assay type: functional; method in brief: as §1
[44] = system: L1210; test: Cytotoxicity against mouse L1210 cells at 100 ug/disk by disk diffusion method; assay type: functional; method in brief: as §1

| Compound | IC50 [4] [µM] | Activity [5] | Activity [7] | Activity [8] | IC50 [9] [µM] | Activity [14] [Zone units] | Activity [15] [Zone units] | Activity [16] [Zone units] | Activity [17] [Zone units] | other results |
| --- | --- | --- | --- | --- | --- | --- | --- | --- | --- | --- |
| C=C1C[C@H](C)C[C@@H]2CC=C[C@@H](C/C=C\C(=O)O[C@H]3C[C@@H](O[C@H]3/C=C/[C@@H]3CC(C)=CC(OC)O3)[C@@H](O)[C@@H](O)C1)O2 (stereo not given in full) [FIJIANOLIDE H] | > 50 | inactive | inactive | inactive | > 50 |  |  |  |  | Activity [1]: 150 Zone units; Activity [2]: 0 Zone units; Activity [3]: 0 Zone units; Activity [6]: 0 Zone units |
| C=C1C[C@H](C)C[C@@H]2CC=C[C@@H](C/C=C\C(=O)O[C@H]3C[C@@H](O[C@H]3/C=C/[C@@H]3C[C@@]4(C)O[C@H]4[C@@H](O)O3)[C@@H](O)[C@@H](O)C1)O2 [FIJIANOLIDE F] | > 50 | inactive | inactive | inactive | > 50 |  |  |  |  | Activity [10]: 100 Zone units; Activity [11]: 50 Zone units; Activity [12]: 150 Zone units; Activity [13]: 0 Zone units |
| C=C1C[C@H](C)C[C@@H]2CC=C[C@@H](C/C=C\C(=O)O[C@H]3C[C@@H](O[C@H]3/C=C/[C@@H]3CC(C)=CC(O)O3)[C@@H](O)[C@@H](O)C1)O2 (stereo not given in full) [FIJIANOLIDE I] | > 50 | inactive | inactive | inactive | > 50 | 50 | 0 | 0 | 0 |  |
| C=C1C[C@H](C)C[C@@H]2CC=C[C@@H](C/C=C\C(=O)O[C@H]([C@@H](O)/C=C/[C@@H]3CC(C)=CCO3)C[C@@H]3O[C@H]3[C@@H](O)C1)O2 [FIJIANOLIDE B] | 0.003 |  |  |  | 0.007 |  |  |  |  | Activity [18]: Active; Activity [19]: Active; Activity [20]: 550 Zone units; concentration at 24 h [21]: 200 µg/mL; Activity [22]: 90%; Activity [23]: 11%; Activity [24]: 800 Zone units; concentration at 2 h [25]: 1 µg/mL; Activity [26]: inactive; viability at 0.005 µg/mL [27]: 0.01%; Activity [28]: Active; concentration at 1 min [29]: 160 µg/mL; Activity [30]: 500 Zone units; Activity [31]: >1000 Zone units; Activity [32]: 250 Zone units; Activity [33]: 2.8 µg/mg; Activity [34]: 80%; Activity [35]: 700 Zone units; Activity [36]: 90%; Activity [37]: 4.7 µg/mg |
| C=C1C[C@H](C)C[C@@H]2CC=C[C@@H](C/C=C\C(=O)OC([C@@H](O)/C=C/[C@@H]3CC(C)=CC(=O)O3)C[C@@H]3O[C@H]3[C@@H](O)C1)O2 (stereo not given in full) [FIJIANOLIDE E] | 0.7 | Active | Active | Active | 1.3 |  |  |  |  | Activity [1]: 400 Zone units; Activity [2]: 350 Zone units; Activity [3]: 500 Zone units; Activity [38]: 500 Zone units; Activity [6]: 400 Zone units; Activity [39]: 550 Zone units |
| C=C1C[C@H](C)C[C@@H]2CC=C[C@@H](C/C=C\C(=O)O[C@H]3C[C@@H](O[C@H]3/C=C/[C@@H]3CC(C)=CCO3)[C@@H](O)[C@@H](O)C1)O2 [FIJIANOLIDE A] | 9.7 |  |  |  | 20.2 | 0 | 50 | 100 | 150 |  |
| C=C1C[C@H](C)C[C@@H]2CC=C[C@@H](C/C=C\C(=O)O[C@H]([C@@H](O)/C=C/[C@@H]3C[C@@]4(C)O[C@H]4[C@@H](O)O3)C[C@@H]3O[C@H]3[C@@H](O)C1)O2 [FIJIANOLIDE G] | 14.1 | Active | Active | Active | 9.2 | 350 | 200 | 200 | 150 | Activity [40]: 100 Zone units |
| C=C1C[C@H](C)C[C@@H]2CC=C[C@@H](C/C=C\C(=O)O[C@H]3C[C@@H](O[C@H]3/C=C/[C@@H]3CC(C)=CC(=O)O3)[C@@H](O)[C@@H](O)C1)O2 [FIIJIANOLIDE D] | 1.9 | inactive | inactive | inactive | 21.4 |  |  |  |  | Activity [41]: 150 Zone units; Activity [42]: 0 Zone units; Activity [43]: 0 Zone units; Activity [44]: 0 Zone units |
